Calls of active or inactive are those of the source.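 How the source made its calls, unless noted: active means GFP response above 150% of the DMSO level; inconclusive means fewer than 70 events counted for a yeast strain; inactive means the rest.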

From PubChem BioAssay come the findings set out here.

A short description of assay [1]: hit retest on RPL19A-GFP reporter strain – cell-based, S. cerevisiae, flow cytometry, cherry picks, mother/daughter gates, confirmation (AID 2270;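 active means GFP response below 50% of the DMSO control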). The conditions noted are these: 3 h, at 10 µM, stronger effect = lower value, 100 = same GFP as DMSO wells. Background: In flow cytometry, cells or beads pass a laser one at a time.
A short description of assay [2]: yeast TOR pathway reporter LAP4-GFP change – cell-based, cherry picks, flow cytometry, mother/daughter gates, confirmation (AID 2271;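 active means GFP response above 150% of the DMSO control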;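 further: ratio of sample to DMSO plate mean so 100% equals DMSO level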). As to conditions: S. cerevisiae LAP4-GFP strain, 3 h, at 10 µM, stronger effect = higher value, 100 means same as DMSO control. The essentials: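 Material: Alexa Fluor 633-labelled Saccharomyces cerevisiae GFP-fusion strain, single-plex | Amount: Yeast cells seeded at OD600 of 0.2 | Buffer or medium: SC growth medium | Schedule: 3 h exposure, 30 °C | Measured by: HT flow cytometry, GFP fluorescence channel | Evaluation: % GFP response vs DMSO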

A short description of assay [3]: TOR pathway reporter MEP2-GFP, retest of hits – S. cerevisiae, flow cytometry GFP, cherry picks, confirmation (AID 2272;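 active means GFP response above 150% of the DMSO control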;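 further: ratio of well signal to plate DMSO mean so 100% equals DMSO level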). As to conditions: S. cerevisiae MEP2-GFP strain, 3 h, at 10 µM, stronger effect = higher value.
Assay [4] can be described thus: yeast AGP1-GFP fluorescence change, single-dose – cell-based, flow cytometry, S. cerevisiae, cherry picks, confirmation (AID 2273).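 Further: median GFP channel fluorescence over the whole cell population gate.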 As to conditions: S. cerevisiae AGP1-GFP strain, 3 h, at 10 µM.
The nature of assay [5]: TOR pathway CIT2 reporter hit retest – S. cerevisiae, GFP fusion, cherry picks, mother/daughter gates, confirmation (AID 2274). As to conditions: S. cerevisiae CIT2-GFP strain, flow cytometry, 3 h, at 10 µM, stronger effect = higher value.
The mark [6] stands for this setting: measured here: daughter cell gate.
[7] abbreviates: measured here: mother cell gate.
Where [8] appears, read: measured here: daughter cell gate response.
Where [9] appears, read: measured here: mother cell gate response.

As for `COc1ccc(-c2noc(CCCC(=O)NCCc3ccccc3)n2)cc1OC`, the GFP response vs DMSO was 99.3% (inactive) in assay [1], 97.3% in assay [1] (setting [6]), 97.3% in assay [1] (setting [7]) and 103% (inactive) in assay [3]. The GFP response relative to DMSO in assay [2] is 100% (inactive); in assay [2] (setting [8]) it was 101%; in assay [2] (setting [9]), 101%. Also, the GFP response, % of DMSO in assay [4] is 100% (inactive); in assay [5] it was 101% (inactive); in assay [5] (setting [6]) it was 101%; in assay [5] (setting [7]) it was 100%.

In the case of `C/C(=N\NC(=O)c1ccc(Cl)c(Cl)c1)c1cccc(NC(=O)C(C)C)c1`, the GFP response vs DMSO in assay [1] was 99.9% (inactive); in assay [1] (setting [6]), 99.8%; in assay [1] (setting [7]) it was 101%; in assay [3], 99.5% (inactive). Moreover, the GFP response relative to DMSO is 94.2% (inactive) in assay [2], 93.6% in assay [2] (setting [8]) and 94.6% in assay [2] (setting [9]). The GFP response, % of DMSO in assay [4] is 96% (inactive); in assay [5], 99.3% (inactive); in assay [5] (setting [6]) it was 100%; in assay [5] (setting [7]) it was 96.8%.

In the case of `CCOC(=O)CS(=O)(=O)c1nc(-c2ccc(F)cc2)cc(C(F)(F)F)n1`, the GFP response vs DMSO in assay [1] is 109% (inactive); in assay [1] (setting [6]) it was 113%; in assay [1] (setting [7]) it was 102%; in assay [3], 113% (inactive). Besides, the GFP response relative to DMSO was 170% (active) in assay [2], 170% in assay [2] (setting [8]) and 165% in assay [2] (setting [9]). In addition, the GFP response, % of DMSO in assay [4] is 108% (inactive); in assay [5] it was 116% (inactive); in assay [5] (setting [6]) it was 123%; in assay [5] (setting [7]), 106%.

Take `COCCNC(=O)c1ccccc1-c1nc(-c2ccccc2Cl)no1`: the GFP response vs DMSO in assay [1] was 98% (inactive); in assay [1] (setting [6]), 97.1%; in assay [1] (setting [7]), 98.9%; in assay [3], 105% (inactive). Besides, the GFP response relative to DMSO was 101% (inactive) in assay [2], 99.2% in assay [2] (setting [8]) and 99.3% in assay [2] (setting [9]). For the same compound, the GFP response, % of DMSO was 96% (inactive) in assay [4], 105% (inactive) in assay [5], 105% in assay [5] (setting [6]) and 103% in assay [5] (setting [7]).

Take `Cc1ccc(NC(=O)COc2ccc(Br)cc2C)cc1`: the GFP response vs DMSO in assay [1] was 99.5% (inactive); in assay [1] (setting [6]) it was 97.3%; in assay [1] (setting [7]), 100%; in assay [3] it was 104% (inactive). Moreover, the GFP response relative to DMSO is 107% (inactive) in assay [2], 102% in assay [2] (setting [8]) and 104% in assay [2] (setting [9]). Further, the GFP response, % of DMSO in assay [4] was 96.7% (inactive); in assay [5], 97.8% (inactive); in assay [5] (setting [6]), 98.3%; in assay [5] (setting [7]), 95.6%.

Consider `COc1cccc(C(=O)/C=C/c2ccc(SC)cc2)c1`, for which the GFP response vs DMSO in assay [1] is 98.6% (inactive); in assay [1] (setting [6]) it was 98.1%; in assay [1] (setting [7]), 98.5%; in assay [3], 100% (inactive). In addition, the GFP response relative to DMSO in assay [2] was 103% (inactive); in assay [2] (setting [8]), 104%; in assay [2] (setting [9]), 103%. Moreover, the GFP response, % of DMSO in assay [4] was 101% (inactive); in assay [5] it was 99.7% (inactive); in assay [5] (setting [6]) it was 99.1%; in assay [5] (setting [7]), 99.7%.

In the case of `Cc1cc(N)ccc1NC(=O)c1ccccc1`, the GFP response vs DMSO in assay [1] was 101% (inactive); in assay [1] (setting [6]), 99.6%; in assay [1] (setting [7]), 102%; in assay [3], 105% (inactive). Further, the values for the GFP response relative to DMSO in assay [2], in assay [2] (setting [8]) and in assay [2] (setting [9]) were 98.2% (inactive), 99.1% and 98.4%, respectively. For the same compound, the GFP response, % of DMSO in assay [4] was 103% (inactive); in assay [5], 100% (inactive); in assay [5] (setting [6]), 101%; in assay [5] (setting [7]), 101%.

As to `Cc1ccc(NC(=O)c2ccccc2)cc1`, the GFP response vs DMSO is 100% (inactive) in assay [1], 99% in assay [1] (setting [6]), 100% in assay [1] (setting [7]) and 100% (inactive) in assay [3]. Moreover, the GFP response relative to DMSO is 98.7% (inactive) in assay [2], 100% in assay [2] (setting [8]) and 100% in assay [2] (setting [9]). For the same compound, the GFP response, % of DMSO in assay [4] is 91.5% (inactive); in assay [5] it was 96.5% (inactive); in assay [5] (setting [6]) it was 96.5%; in assay [5] (setting [7]), 93.4%.

For `CCOC(=O)C1(Cc2ccccc2Cl)CCN(C(=O)CCn2ccnc2C)CC1`, the GFP response vs DMSO in assay [1] was 96.6% (inactive); in assay [1] (setting [6]), 97.3%; in assay [1] (setting [7]), 97.2%; in assay [3] it was 99.5% (inactive). Further, the GFP response relative to DMSO in assay [2] was 101% (inactive); in assay [2] (setting [8]), 104%; in assay [2] (setting [9]), 99.5%. Besides, the GFP response, % of DMSO in assay [4] is 100% (inactive); in assay [5], 97.8% (inactive); in assay [5] (setting [6]) it was 98.3%; in assay [5] (setting [7]), 98%.

As for `c1cnc2c(SCc3ccc(-c4nnco4)cc3)cccc2c1`, the GFP response vs DMSO in assay [1] was 98.2% (inactive); in assay [1] (setting [6]) it was 96.4%; in assay [1] (setting [7]), 97.5%; in assay [3] it was 106% (inactive). Moreover, the GFP response relative to DMSO in assay [2] was 108% (inactive); in assay [2] (setting [8]), 108%; in assay [2] (setting [9]), 110%. The GFP response, % of DMSO in assay [4] was 104% (inactive); in assay [5], 94.4% (inactive); in assay [5] (setting [6]) it was 90.5%; in assay [5] (setting [7]), 96%.

As for `c1ccc(-c2n[nH]c3ccccc23)cc1`, the GFP response vs DMSO in assay [1] was 98.4% (inactive); in assay [1] (setting [6]) it was 97.1%; in assay [1] (setting [7]), 97.6%; in assay [3], 96.2% (inactive). Also, the GFP response relative to DMSO is 101% (inactive) in assay [2], 101% in assay [2] (setting [8]) and 98.3% in assay [2] (setting [9]). Moreover, the GFP response, % of DMSO was 92.1% (inactive) in assay [4], 96.9% (inactive) in assay [5], 97.2% in assay [5] (setting [6]) and 97.3% in assay [5] (setting [7]).

As for `O=C1c2cccc3cccc(c23)C(=O)N1c1nncs1`, the GFP response vs DMSO in assay [1] is 103% (inactive); in assay [1] (setting [6]), 102%; in assay [1] (setting [7]), 103%; in assay [3] it was 102% (inactive). For the same compound, the results for the GFP response relative to DMSO in assay [2], in assay [2] (setting [8]) and in assay [2] (setting [9]) were 91.4% (inactive), 94.1% and 92.1%, respectively. Further, the GFP response, % of DMSO in assay [4] is 99.8% (inactive); in assay [5] it was 96.5% (inactive); in assay [5] (setting [6]), 94.8%; in assay [5] (setting [7]), 99.8%.

`CCCc1[nH]nc2c1C1(C(=O)N(C(C)C)c3ccccc31)C(C#N)=C(N)O2` (stereo unspecified): the GFP response vs DMSO in assay [1] is 98.2% (inactive); in assay [1] (setting [6]) it was 99.8%; in assay [1] (setting [7]), 98.2%; in assay [3], 106% (inactive). The GFP response relative to DMSO is 96.5% (inactive) in assay [2], 104% in assay [2] (setting [8]) and 96.4% in assay [2] (setting [9]). Moreover, the GFP response, % of DMSO in assay [4] was 99.1% (inactive); in assay [5], 98.6% (inactive); in assay [5] (setting [6]) it was 101%; in assay [5] (setting [7]) it was 99.3%.

On to `COc1cc(C(=O)ON=C2C3CC4CC(C3)CC2C4)cc(OC)c1OC`, for which the GFP response vs DMSO in assay [1] was 97.4% (inactive); in assay [1] (setting [6]), 97.6%; in assay [1] (setting [7]) it was 95.6%; in assay [3], 107% (inactive). The GFP response relative to DMSO in assay [2] is 108% (inactive); in assay [2] (setting [8]), 102%; in assay [2] (setting [9]) it was 111%. In addition, the GFP response, % of DMSO in assay [4] was 61.1% (inactive); in assay [5] it was 145% (inactive); in assay [5] (setting [6]), 136%; in assay [5] (setting [7]), 147%.

Consider `O=C(CSc1cccc[n+]1[O-])CSc1cccc[n+]1[O-]`, for which the GFP response vs DMSO in assay [1] was 97.8% (inactive); in assay [1] (setting [6]), 101%; in assay [1] (setting [7]), 95%; in assay [3] it was 103% (inactive). The GFP response relative to DMSO was 119% (inactive) in assay [2], 116% in assay [2] (setting [8]) and 120% in assay [2] (setting [9]). Moreover, the GFP response, % of DMSO in assay [4] is 103% (inactive); in assay [5], 97.2% (inactive); in assay [5] (setting [6]), 101%; in assay [5] (setting [7]) it was 98.2%.

For the compound `CN(C)S(=O)(=O)c1cc(NC(=O)CN2CCOCC2)ccc1Cl`, the GFP response vs DMSO in assay [1] is 97.6% (inactive); in assay [1] (setting [6]), 97.3%; in assay [1] (setting [7]), 97.7%; in assay [3], 97.2% (inactive). For the same compound, the GFP response relative to DMSO is 95.3% (inactive) in assay [2], 99% in assay [2] (setting [8]) and 96.4% in assay [2] (setting [9]). For the same compound, the GFP response, % of DMSO in assay [4] was 97.3% (inactive); in assay [5] it was 100% (inactive); in assay [5] (setting [6]) it was 99.3%; in assay [5] (setting [7]), 102%.
